Test results from ChEMBL document CHEMBL1152161, “A facile synthesis, antibacterial, and antitubercular studies of some piperidin-4-one and tetrahydropyridine derivatives” (2008).
In brackets after ≈: the same amount, converted by molar mass. Activity calls are given as the source filed them. No cut-off for these calls is given here.

Columns and labels:
Haemophilus influenzae [1] = experiment: Antibacterial activity against Haemophilus influenzae by broth micro dilution method; assay type: functional
Procedure, shortened: (§1)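 MIC90 was found by broth microdilution following NCCLS methods. Compounds were tested up to a top concentration of […]. Linezolid and trovafloxacin served as positive controls and DMSO as the negative control.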

Enterococcus faecalis [2] = experiment: Antibacterial activity against vancomycin-resistant Enterococcus faecalis by broth micro dilution method; assay type: functional
Procedure, shortened: (§2)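 MIC90 was determined by broth microdilution following NCCLS methods. Linezolid and trovafloxacin were run as positive controls, with DMSO as the negative control. Compounds were tested up to a top concentration of 128.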

Escherichia coli [3] = experiment: Antibacterial activity against Escherichia coli LCB0012 by broth micro dilution method; assay type: functional; procedure, shortened: as §1
Escherichia coli [4] = experiment: Antibacterial activity against Escherichia coli LCB0010 at 128 ug/mL by broth micro dilution method; assay type: functional, organism-based
[5] = system: Staphylococcus epidermidis; experiment: Antibacterial activity against Staphylococcus epidermidis by broth micro dilution method; assay type: functional; procedure, shortened: as §2
Staphylococcus aureus [6] = experiment: Antibacterial activity against methicillin-resistant Staphylococcus aureus by broth micro dilution method; assay type: functional; procedure, shortened: as §2
Enterococcus faecalis [7] = experiment: Antibacterial activity against vancomycin and linezolid-resistant Enterococcus faecalis by broth micro dilution method; assay type: functional; procedure, shortened: as §2
Enterococcus faecalis [8] = experiment: Antibacterial activity against Enterococcus faecalis by broth micro dilution method; assay type: functional; procedure, shortened: as §1
Staphylococcus aureus [9] = experiment: Antibacterial activity against Staphylococcus aureus by broth micro dilution method; assay type: functional; procedure, shortened: as §1
Enterococcus faecium [10] = experiment: Antibacterial activity against Enterococcus faecium by broth micro dilution method; assay type: functional; procedure, shortened: as §1
Klebsiella pneumoniae [11] = experiment: Antibacterial activity against Klebsiella pneumoniae at 128 ug/mL by broth micro dilution method; assay type: functional, organism-based
Pseudomonas aeruginosa [12] = experiment: Antibacterial activity against Pseudomonas aeruginosa at 128 ug/mL by broth micro dilution method; assay type: functional, organism-based
Moraxella catarrhalis [13] = experiment: Antibacterial activity against Moraxella catarrhalis by broth micro dilution method; assay type: functional; procedure, shortened: as §1
[14] = system: Staphylococcus epidermidis; experiment: Antibacterial activity against methicillin-resistant Staphylococcus epidermidis by broth micro dilution method; assay type: functional; procedure, shortened: as §2
Escherichia coli [15] = experiment: Antibacterial activity against Escherichia coli LCB0011 by broth micro dilution method; assay type: functional; procedure, shortened: as §1
Enterococcus faecium [16] = experiment: Antibacterial activity against vancomycin-resistant Enterococcus faecium by broth micro dilution method; assay type: functional; conditions: Enterococcus faecium; procedure, shortened: as §2
Haemophilus influenzae [17] = experiment: Antibacterial activity against Haemophilus influenzae at 128 ug/mL by broth micro dilution method; assay type: functional, organism-based
[18] = system: Mycobacterium tuberculosis; experiment: Antitubercular activity against Mycobacterium tuberculosis H37Rv ATCC 27294 by radiometric respiratory technique; assay type: functional
[19] = system: Mycobacterium tuberculosis; experiment: Antitubercular potency, ratio of Rifampicin MIC to drug MIC against Mycobacterium tuberculosis H37Rv ATCC 27294; assay type: functional
[20] = system: Mycobacterium tuberculosis; experiment: Antitubercular potency, ratio of Isoniazid MIC to drug MIC against Mycobacterium tuberculosis H37Rv ATCC 27294; assay type: functional
Escherichia coli [21] = experiment: Antibacterial activity against Escherichia coli LCB0012 at 128 ug/mL by broth micro dilution method; assay type: functional, organism-based
Pseudomonas aeruginosa [22] = experiment: Antibacterial activity against Pseudomonas aeruginosa by broth micro dilution method; assay type: functional; procedure, shortened: as §1
Escherichia coli [23] = experiment: Antibacterial activity against Escherichia coli LCB0011 at 128 ug/mL by broth micro dilution method; assay type: functional, organism-based
Enterococcus faecalis [24] = experiment: Antibacterial activity against vancomycin and linezolid-resistant Enterococcus faecalis at 128 ug/mL by broth micro dilution method; assay type: functional, organism-based; procedure, shortened: as §2
Moraxella catarrhalis [25] = experiment: Antibacterial activity against Moraxella catarrhalis at 128 ug/mL by broth micro dilution method; assay type: functional, organism-based
Enterococcus faecium [26] = experiment: Antibacterial activity against Enterococcus faecium at 128 ug/mL by broth micro dilution method; assay type: functional, organism-based
[27] = system: Staphylococcus epidermidis; experiment: Antibacterial activity against methicillin-resistant Staphylococcus epidermidis at 128 ug/mL by broth micro dilution method; assay type: functional, organism-based; procedure, shortened: as §2
Staphylococcus aureus [28] = experiment: Antibacterial activity against methicillin-resistant Staphylococcus aureus at 128 ug/mL by broth micro dilution method; assay type: functional, organism-based; procedure, shortened: as §2
[29] = system: Staphylococcus epidermidis; experiment: Antibacterial activity against Staphylococcus epidermidis at 128 ug/mL by broth micro dilution method; assay type: functional, organism-based
Enterococcus faecalis [30] = experiment: Antibacterial activity against Enterococcus faecalis at 128 ug/mL by broth micro dilution method; assay type: functional, organism-based
Enterococcus faecalis [31] = experiment: Antibacterial activity against vancomycin-resistant Enterococcus faecalis at 128 ug/mL by broth micro dilution method; assay type: functional, organism-based; procedure, shortened: as §2
Staphylococcus aureus [32] = experiment: Antibacterial activity against Staphylococcus aureus at 128 ug/mL by broth micro dilution method; assay type: functional, organism-based
Enterococcus faecium [33] = experiment: Antibacterial activity against vancomycin-resistant Enterococcus faecium at 128 ug/mL by broth micro dilution method; assay type: functional, organism-based; procedure, shortened: as §2
[34] = system: Mycobacterium tuberculosis; experiment: Antitubercular activity against Mycobacterium tuberculosis H37Rv ATCC 27294 at 256 ug/mL by radiometric respiratory technique; assay type: functional, organism-based
Klebsiella pneumoniae [35] = experiment: Antibacterial activity against Klebsiella pneumoniae by broth micro dilution method; assay type: functional; procedure, shortened: as §1
Escherichia coli [36] = experiment: Antibacterial activity against Escherichia coli LCB0010 by broth micro dilution method; assay type: functional; procedure, shortened: as §1

SMILES	MIC90 (Enterococcus faecalis [2]) [µg/mL]	Activity (Escherichia coli [4])	MIC90 [5] [µg/mL]	MIC90 (Staphylococcus aureus [6]) [µg/mL]	MIC90 (Enterococcus faecalis [7]) [µg/mL]	MIC90 (Enterococcus faecalis [8]) [µg/mL]	MIC90 (Staphylococcus aureus [9]) [µg/mL]	MIC90 (Enterococcus faecium [10]) [µg/mL]	Activity (Klebsiella pneumoniae [11])	Activity (Pseudomonas aeruginosa [12])	MIC90 (Moraxella catarrhalis [13]) [µg/mL]	MIC90 [14] [µg/mL]	MIC90 (Escherichia coli [15]) [µg/mL]	MIC90 (Enterococcus faecium [16]) [µg/mL]	Activity (Haemophilus influenzae [17])	Activity (Escherichia coli [21])	Activity (Enterococcus faecalis [24])	Activity (Moraxella catarrhalis [25])	Activity (Enterococcus faecium [26])	Activity [29]	also measured
CC(=O)NC[C@H]1CN(c2ccc(N3CCOCC3)c(F)c2)C(=O)O1 [LINEZOLID]	2 (≈ 5.93 µM)	inactive	1 (≈ 2.96 µM)	2 (≈ 5.93 µM)	64 (≈ 190 µM)	2 (≈ 5.93 µM)	1 (≈ 2.96 µM)	2 (≈ 5.93 µM)	inactive	inactive	8 (≈ 23.7 µM)	2 (≈ 5.93 µM)	16 (≈ 47.4 µM)	2 (≈ 5.93 µM)	–	–	–	–	–	–	MIC90 (Haemophilus influenzae [1]): 16 µg/mL (≈ 47.4 µM); MIC90 (Escherichia coli [3]): 64 µg/mL (≈ 190 µM)
CCOC(=O)C1=C(O)CC(c2ccccc2)N(C(=O)CCl)C1c1ccccc1 (stereo not given)	64 (≈ 160 µM)	inactive	64 (≈ 160 µM)	64 (≈ 160 µM)	32 (≈ 80 µM)	32 (≈ 80 µM)	32 (≈ 80 µM)	64 (≈ 160 µM)	inactive	–	32 (≈ 80 µM)	128 (≈ 320 µM)	–	16 (≈ 40 µM)	inactive	inactive	–	–	–	–	MIC [18]: 16 µg/mL (≈ 40 µM); Ratio [19]: 200; Ratio [20]: 1.56; MIC90 (Pseudomonas aeruginosa [22]): 64 µg/mL (≈ 160 µM); Activity (Escherichia coli [23]): inactive
C=Cc1ccc(S(=O)(=O)OC2=C(C(=O)OCC)C(c3ccccc3)N(C(=O)CCl)C(c3ccccc3)C2)cc1 (stereo not given)	–	inactive	–	–	–	–	–	–	inactive	inactive	–	–	128 (≈ 226 µM)	–	–	–	inactive	inactive	inactive	inactive	MIC90 (Haemophilus influenzae [1]): 128 µg/mL (≈ 226 µM); Activity [27]: inactive; MIC90 (Escherichia coli [3]): 128 µg/mL (≈ 226 µM); Activity (Staphylococcus aureus [28]): inactive; Activity (Enterococcus faecalis [30]): inactive; Activity (Enterococcus faecalis [31]): inactive; Activity (Staphylococcus aureus [32]): inactive; Activity (Enterococcus faecium [33]): inactive
CCOC(=O)C1=C(OS(=O)(=O)c2ccccc2[N+](=O)[O-])CC(c2ccccc2)N(C(=O)CCl)C1c1ccccc1 (stereo not given)	–	inactive	–	–	–	128 (≈ 219 µM)	64 (≈ 109 µM)	–	inactive	inactive	–	–	128 (≈ 219 µM)	128 (≈ 219 µM)	inactive	inactive	inactive	inactive	inactive	inactive	Activity [27]: inactive; Activity (Staphylococcus aureus [28]): inactive; Activity [34]: inactive; Activity (Enterococcus faecalis [31]): inactive
N[C@@H]1[C@H]2CN(c3nc4c(cc3F)c(=O)c(C(=O)O)cn4-c3ccc(F)cc3F)C[C@@H]12 [TROVAFLOXACIN]	8 (≈ 19.2 µM)	–	< 0.0625	1 (≈ 2.4 µM)	16 (≈ 38.4 µM)	0.128 (≈ 0.307 µM)	< 0.0625	64 (≈ 154 µM)	–	–	< 0.0625	–	< 0.0625	8 (≈ 19.2 µM)	–	–	–	–	–	–	MIC90 (Haemophilus influenzae [1]): < 0.0625 µg/mL; MIC90 (Klebsiella pneumoniae [35]): 0.125 µg/mL (≈ 0.3 µM); MIC90 (Escherichia coli [3]): < 0.0625 µg/mL; MIC90 (Escherichia coli [36]): < 0.0625 µg/mL; MIC90 (Pseudomonas aeruginosa [22]): 0.125 µg/mL (≈ 0.3 µM)
CCOC(=O)C1=C(OS(=O)(=O)c2ccc([N+](=O)[O-])cc2)CC(c2ccccc2)N(C(=O)CCl)C1c1ccccc1 (stereo not given)	32 (≈ 54.7 µM)	inactive	64 (≈ 109 µM)	64 (≈ 109 µM)	64 (≈ 109 µM)	16 (≈ 27.3 µM)	16 (≈ 27.3 µM)	32 (≈ 54.7 µM)	–	inactive	32 (≈ 54.7 µM)	64 (≈ 109 µM)	128 (≈ 219 µM)	16 (≈ 27.3 µM)	inactive	inactive	–	–	–	–	MIC90 (Klebsiella pneumoniae [35]): 64 µg/mL (≈ 109 µM); MIC [18]: 16 µg/mL (≈ 27.3 µM); Ratio [19]: 200; Ratio [20]: 1.56
CC1C(=O)C(C)C(c2ccccc2Cl)N(C(=O)Cn2cnc3ccccc32)C1c1ccccc1Cl (stereo not given)	–	inactive	–	–	–	–	64 (≈ 126 µM)	–	inactive	inactive	–	128 (≈ 253 µM)	–	–	inactive	inactive	inactive	inactive	inactive	inactive	Activity (Staphylococcus aureus [28]): inactive; Activity (Enterococcus faecalis [30]): inactive; Activity (Enterococcus faecalis [31]): inactive; Activity (Escherichia coli [23]): inactive; Activity (Enterococcus faecium [33]): inactive
CCOC(=O)C1=C(OS(=O)(=O)c2cccc([N+](=O)[O-])c2)CC(c2ccccc2)N(C(=O)CCl)C1c1ccccc1 (stereo not given)	–	inactive	–	128 (≈ 219 µM)	–	128 (≈ 219 µM)	–	–	inactive	inactive	–	–	–	–	inactive	inactive	inactive	inactive	inactive	inactive	Activity [27]: inactive; Activity [34]: inactive; Activity (Enterococcus faecalis [31]): inactive; Activity (Staphylococcus aureus [32]): inactive; Activity (Escherichia coli [23]): inactive; Activity (Enterococcus faecium [33]): inactive
